Results from ChEMBL document CHEMBL4038284, “Synthesis of novel quinoline-based 4,5-dihydro-1H-pyrazoles as potential anticancer, antifungal, antibacterial and antiprotozoal agents” (Eur J Med Chem, 2017).
≈ marks a conversion by molar mass, not a printed value.

Experiments:
Klebsiella pneumoniae [1] = assay: Antibacterial activity against ESBL positive Klebsiella pneumoniae ATCC 700603 after 24 hrs by resazurin dye based microdilution assay; format: functional; details: Klebsiella pneumoniae, 700603, 24 h
Outline: (§1)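 MIC taken as the lowest concentration giving visible inhibition and/or by resazurin (1 mg/mL). Gentamicin was the control. Run in duplicate, repeated at least three times.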

Klebsiella pneumoniae [2] = assay: Antibacterial activity against carbapenemase positive Klebsiella pneumoniae BAA 1705 after 24 hrs by resazurin dye based microdilution assay; format: functional; details: BAA 1705, 24 h; outline: as §1
Leishmania panamensis = assay: Antileshmanial activity against EpiR/GFP fused Leishmania panamensis MHOM/CO/87/UA140 intracellular amastigotes infected in human […] cells after 72 hrs by flow cytometric method; format: functional, cell-based; details: MHOM/CO/87/UA140, 72 h
Outline: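 PMA-treated U-937 cells (3 × 10^5 cells/mL) infected with stationary-phase GFP L. panamensis promastigotes (15:1), 3 h at 34 °C, then washed. After 24 h, compounds added at 50, 12.5, 3.125 and 0.78 µg/mL for 72 h at 37 °C. EC50 by Probit; triplicate, two experiments.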

Candida albicans [3] = assay: Antifungal activity against Candida albicans ATCC 10231 incubated for 48 hrs under dark condition by broth microdilution method; format: functional; details: ATCC 10231, 48 h
Outline: (§2)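 CLSI M27-A3 broth microdilution in RPMI-1640, DMSO ≤1%, compounds at 250-0.98 µg/mL final. Inoculum 1-5 × 10^3 CFU/mL. Incubated 48 h at 30 °C in a moist dark chamber, read at OD405. MIC80 and MIC50 taken from % inhibition dose-response curves (mean ± SEM, triplicate). Amphotericin B was the positive control.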

Cryptococcus neoformans [4] = assay: Antifungal activity against Cryptococcus neoformans ATCC 32264 incubated for 48 hrs under dark condition by broth microdilution method; format: functional; details: ATCC 32264, 48 h; outline: as §2
Candida albicans [5] = assay: Growth inhibition of Candida albicans ATCC 10231 at 250 ug/ml incubated for 48 hrs under dark condition by broth microdilution method relative to control; format: functional; details: ATCC 10231, 48 h, read-out: GI
Outline: (§3)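 CLSI M27-A3 broth microdilution in RPMI-1640, DMSO ≤1%. Inoculum 1-5 × 10^3 CFU/mL. Incubated 48 h at 30 °C, dark. % inhibition = 100 − (OD405 test − sterility control)/(OD405 growth control − sterility control), with growth and sterility control wells. Triplicate.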

Candida albicans [6] = assay: Growth inhibition of Candida albicans ATCC 10231 at 125 ug/ml incubated for 48 hrs under dark condition by broth microdilution method relative to control; format: functional; details: ATCC 10231, 48 h, read-out: GI; outline: as §3
Candida albicans [7] = assay: Growth inhibition of Candida albicans ATCC 10231 at 62.5 ug/ml incubated for 48 hrs under dark condition by broth microdilution method relative to control; format: functional; details: ATCC 10231, 48 h, read-out: GI; outline: as §3
Candida albicans [8] = assay: Growth inhibition of Candida albicans ATCC 10231 at 31.25 ug/ml incubated for 48 hrs under dark condition by broth microdilution method relative to control; format: functional; details: ATCC 10231, 48 h, read-out: GI; outline: as §3
Candida albicans [9] = assay: Growth inhibition of Candida albicans ATCC 10231 at 15.62 ug/ml incubated for 48 hrs under dark condition by broth microdilution method relative to control; format: functional; details: ATCC 10231, 48 h, read-out: GI; outline: as §3
Candida albicans [10] = assay: Growth inhibition of Candida albicans ATCC 10231 at 7.8 ug/ml incubated for 48 hrs under dark condition by broth microdilution method relative to control; format: functional; details: ATCC 10231, 48 h, read-out: GI; outline: as §3
Candida albicans [11] = assay: Growth inhibition of Candida albicans ATCC 10231 at 3.4 ug/ml incubated for 48 hrs under dark condition by broth microdilution method relative to control; format: functional; details: ATCC 10231, 48 h, read-out: GI
Cryptococcus neoformans [12] = assay: Growth inhibition of Cryptococcus neoformans ATCC 32264 at 250 ug/ml incubated for 48 hrs under dark condition by broth microdilution method relative to control; format: functional; details: ATCC 32264, 48 h, read-out: GI; outline: as §3
Cryptococcus neoformans [13] = assay: Growth inhibition of Cryptococcus neoformans ATCC 32264 at 125 ug/ml incubated for 48 hrs under dark condition by broth microdilution method relative to control; format: functional; details: ATCC 32264, 48 h, read-out: GI; outline: as §3
Cryptococcus neoformans [14] = assay: Growth inhibition of Cryptococcus neoformans ATCC 32264 at 62.5 ug/ml incubated for 48 hrs under dark condition by broth microdilution method relative to control; format: functional; details: ATCC 32264, 48 h, read-out: GI; outline: as §3
Cryptococcus neoformans [15] = assay: Growth inhibition of Cryptococcus neoformans ATCC 32264 at 31.25 ug/ml incubated for 48 hrs under dark condition by broth microdilution method relative to control; format: functional; details: ATCC 32264, 48 h, read-out: GI; outline: as §3
Cryptococcus neoformans [16] = assay: Growth inhibition of Cryptococcus neoformans ATCC 32264 at 15.62 ug/ml incubated for 48 hrs under dark condition by broth microdilution method relative to control; format: functional; details: ATCC 32264, 48 h, read-out: GI; outline: as §3
Cryptococcus neoformans [17] = assay: Growth inhibition of Cryptococcus neoformans ATCC 32264 at 7.8 ug/ml incubated for 48 hrs under dark condition by broth microdilution method relative to control; format: functional; details: ATCC 32264, 48 h, read-out: GI; outline: as §3
Cryptococcus neoformans [18] = assay: Growth inhibition of Cryptococcus neoformans ATCC 32264 at 3.4 ug/ml incubated for 48 hrs under dark condition by broth microdilution method relative to control; format: functional; details: ATCC 32264, 48 h, read-out: GI
Staphylococcus aureus [19] = assay: Antibacterial activity against methicillin-sensitive Staphylococcus aureus ATCC 25923 after 24 hrs by resazurin dye based microdilution assay; format: functional; details: ATCC 25923, 24 h; outline: as §1
Staphylococcus aureus [20] = assay: Antibacterial activity against methicillin-resistant Staphylococcus aureus ATCC 43300 after 24 hrs by resazurin dye based microdilution assay; format: functional; details: ATCC 43300, 24 h
Outline: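 Broth microdilution in Mueller Hinton broth, inoculum 5 × 10^5 – 8 × 10^5. Compound stocks diluted in MHB with 5% DMSO and 0.1% Tween 80. Incubation 24 h at 35-37 °C. MIC is the lowest concentration with visible growth inhibition and/or by resazurin (1 mg/mL) read-out. Gentamicin as control. Run in duplicate, replicated at least three times.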

Staphylococcus aureus [21] = assay: Antibacterial activity against vancomycin-intermediate Staphylococcus aureus after 24 hrs by resazurin dye based microdilution assay; format: functional; outline: as §1
Escherichia coli = assay: Antibacterial activity against Escherichia coli ATCC 25922 after 24 hrs by resazurin dye based microdilution assay; format: functional; details: ATCC 25922, 24 h; outline: as §1
Pseudomonas aeruginosa = assay: Antibacterial activity against Pseudomonas aeruginosa ATCC 27853 after 24 hrs by resazurin dye based microdilution assay; format: functional; details: ATCC 27853, 24 h; outline: as §1
Neisseria gonorrhoeae = assay: Antibacterial activity against beta lactamase positive Neisseria gonorrhoeae ATCC 31426 by oxidase test; format: functional
Outline: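 Agar dilution MIC on GC agar with 1% isovitalex containing increasing compound concentrations. Plates inoculated with about 1×10^4 CFU (5 µL). MIC is the lowest concentration that inhibited growth, with growth confirmed by oxidase test. Run in duplicate, repeated at least three times.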

Plasmodium falciparum = assay: Antiplasmodial activity against chloroquine-sensitive Plasmodium falciparum 3D7 assessed as reduction in parasitic LDH activity after 48 hrs by Malstat reagent based […] method; format: functional; details: 3D7, 48 h
Outline: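 Unsynchronized P. falciparum 3D7 at 0.5% parasitemia and 1% hematocrit in RPMI with 3% Albumax II. Exposed to 100, 25, 6.25 and 1.56 µg/mL for 48 h at 37 °C under 90% N2/5% CO2/5% O2. After three freeze-thaw cycles, LDH measured with Malstat and NBT/PES, 1 h in the dark, read at 650 nm. IC50 by Probit; triplicate, ≥2 experiments.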

U-937 = assay: Cytotoxicity against human U937 cells after 72 hrs by MTT assay; format: cell-based; details: u-937, 72 h
Outline: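 Exponentially growing U-937 at 1 × 10^5 cells/mL in RPMI-1640 with 10% FBS were exposed to 200, 50, 12.5 and 3.125 µg/mL for 72 h at 37 °C, 5% CO2. MTT for 3 h, stopped with isopropanol/SDS, formazan read at 570 nm, blank-corrected. LC50 by Probit from % viability against untreated cells. Triplicate, at least two independent experiments.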

Trypanosoma cruzi = assay: Antitrypanosomal activity against Trypanosoma cruzi Tulahuen intracellular amastigote harboring LacZ infected in human U937 cells after 72 hrs by CPRG/Nonidet reagent based spectrophotometric method; format: functional, cell-based; details: U-937, 72 h
Outline: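 U-937 cells at 2.5 × 10^5 cells/mL in RPMI-1640 with 10% serum and 0.1 µg/mL PMA were infected with β-galactosidase-transfected Tulahuen epimastigotes at 5 parasites per cell. Infected cells were exposed to 50, 12.5, 3.125 and 0.78 µg/mL for 72 h. CPRG (100 uM) and 0.1% Nonidet P-40 were added for 3 h, read at 570 nm. EC50 by Probit. Triplicate, at least two experiments; benznidazole as reference.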

Structure (SMILES)	MIC (Klebsiella pneumoniae [1])	MIC (Klebsiella pneumoniae [2])	EC50 (Leishmania panamensis)	MIC50 (Candida albicans [3])	MIC80 (Candida albicans [3])	MIC50 (Cryptococcus neoformans [4])	MIC80 (Cryptococcus neoformans [4])	inhibition of growth at 250 µg/mL (Candida albicans [5])	inhibition of growth at 125 µg/mL (Candida albicans [6])	inhibition of growth at 62.5 µg/mL (Candida albicans [7])	inhibition of growth at 31.25 µg/mL (Candida albicans [8])	inhibition of growth at 15.62 µg/mL (Candida albicans [9])	inhibition of growth at 7.8 µg/mL (Candida albicans [10])	inhibition of growth at 3.4 µg/mL (Candida albicans [11])	inhibition of growth at 250 µg/mL (Cryptococcus neoformans [12])	inhibition of growth at 125 µg/mL (Cryptococcus neoformans [13])	inhibition of growth at 62.5 µg/mL (Cryptococcus neoformans [14])	inhibition of growth at 31.25 µg/mL (Cryptococcus neoformans [15])	inhibition of growth at 15.62 µg/mL (Cryptococcus neoformans [16])	inhibition of growth at 7.8 µg/mL (Cryptococcus neoformans [17])	other results
COc1cc(C2=NN(C(C)=O)C(c3cccc(Nc4ccnc5cc(Cl)ccc45)c3)C2)cc(OC)c1OC (stereo not given)	> 1000 µg/mL	> 1000 µg/mL	1.96 µg/mL (≈ 3.69 µM)	250 µg/mL (≈ 471 µM)	≥ 250 µg/mL	250 µg/mL (≈ 471 µM)	≥ 250 µg/mL	53.8%	37.3%	12.8%	8.42%	6.96%	1.46%	0%	53.1%	23.1%	13.3%	10.2%	9.86%	5.61%	inhibition of growth at 3.4 µg/mL (Cryptococcus neoformans [18]): 4.02%; MIC (Staphylococcus aureus [19]): > 1000 µg/mL; MIC (Staphylococcus aureus [20]): > 1000 µg/mL; MIC (Staphylococcus aureus [21]): > 1000 µg/mL; MIC (Escherichia coli): > 1000 µg/mL; MIC (Pseudomonas aeruginosa): > 1000 µg/mL; MIC (Neisseria gonorrhoeae): 31.2 µg/mL (≈ 58.8 µM); EC50 (Plasmodium falciparum): 22.9 µg/mL (≈ 43.2 µM); LC50 (U-937): 5.1 µg/mL (≈ 9.6 µM); EC50 (Trypanosoma cruzi): 4.08 µg/mL (≈ 7.68 µM)
COc1cc(C2=NN(c3ccccc3)C(c3cccc(Nc4ccnc5cc(Cl)ccc45)c3)C2)cc(OC)c1OC (stereo not given)	> 1000 µg/mL	> 1000 µg/mL	13.4 µg/mL (≈ 23.7 µM)	250 µg/mL (≈ 442 µM)	≥ 250 µg/mL	250 µg/mL (≈ 442 µM)	≥ 250 µg/mL	60.5%	42.3%	23.4%	13.4%	11.6%	6.63%	4.16%	58.6%	18.3%	16.2%	1.65%	0.13%	0%	inhibition of growth at 3.4 µg/mL (Cryptococcus neoformans [18]): 0%; MIC (Staphylococcus aureus [19]): > 1000 µg/mL; MIC (Staphylococcus aureus [20]): > 1000 µg/mL; MIC (Staphylococcus aureus [21]): > 1000 µg/mL; MIC (Escherichia coli): > 1000 µg/mL; MIC (Pseudomonas aeruginosa): > 1000 µg/mL; MIC (Neisseria gonorrhoeae): > 1000 µg/mL; EC50 (Plasmodium falciparum): 15.5 µg/mL (≈ 27.4 µM); LC50 (U-937): > 200 µg/mL; EC50 (Trypanosoma cruzi): 21.6 µg/mL (≈ 38.2 µM)
Clc1cc(Cl)cc(N2N=C(c3ccccc3)CC2c2cccc(Nc3ccnc4cc(Cl)ccc34)c2)c1 (stereo not given)	> 1000 µg/mL	> 1000 µg/mL	17.8 µg/mL (≈ 32.8 µM)	≥ 250 µg/mL	≥ 250 µg/mL	≥ 250 µg/mL	≥ 250 µg/mL	11.2%	2.17%	0%	0%	0%	0%	0%	7.5%	3.29%	3.07%	2.16%	1.36%	0%	inhibition of growth at 3.4 µg/mL (Cryptococcus neoformans [18]): 0%; MIC (Staphylococcus aureus [19]): > 1000 µg/mL; MIC (Staphylococcus aureus [20]): > 1000 µg/mL; MIC (Staphylococcus aureus [21]): > 1000 µg/mL; MIC (Escherichia coli): > 1000 µg/mL; MIC (Pseudomonas aeruginosa): > 1000 µg/mL; MIC (Neisseria gonorrhoeae): > 1000 µg/mL; EC50 (Plasmodium falciparum): 12.5 µg/mL (≈ 23.1 µM); LC50 (U-937): > 200 µg/mL; EC50 (Trypanosoma cruzi): 32.6 µg/mL (≈ 60 µM)
